According to ChEMBL document CHEMBL1132764, “Solution-phase combinatorial synthesis and evaluation of piperazine-2,5-dione derivatives” (2000):
Converted amounts (≈) assume the structure as drawn.

What follows are molecules tested on Artemia salina (assay: (§1) Compound was tested for brine shrimp (Artemia salina) toxicity measured as the lowest value at which severe inhibition of nauplii movement was observed). Settings: read-out: LD50 (the source's name).
Format: functional
Procedure, shortened: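 Artemia salina eggs held 24 h in artificial seawater; about 20 nauplii per well in 980 µL brine. Compound added at 1-100 µg in 20 µL DMSO, top level 100 µg/mL (solubility limit), each concentration in quadruplicate. Incubated 24 h at 26 °C. Nauplii movement inhibition and survival scored against DMSO controls, with control deaths <10%.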

Compound	LC50 [µg/mL]
COc1ccc(/C=c2\[nH]c(=O)/c(=C/c3ccccn3)[nH]c2=O)cc1OC	60 (≈ 171 µM)
COc1cc(/C=c2\[nH]c(=O)/c(=C/c3ccccn3)[nH]c2=O)cc(OC)c1	36 (≈ 102 µM)
COc1cc(/C=c2\[nH]c(=O)/c(=C/c3cccs3)[nH]c2=O)cc(OC)c1	18 (≈ 50.5 µM)

What follows are molecules tested on Artemia salina (assay: as §1). Settings: not given.
Format: functional
Procedure, shortened: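 Artemia salina eggs held 24 h in artificial seawater; about 20 nauplii per well in 980 µL brine. Compound added as 1-100 µg in 20 µL DMSO, top concentration 100 µg/mL, each concentration in quadruplicate. Incubated 24 h at 26 °C. Larvae scored against DMSO controls (control deaths <10%). Assay conditions validated with caffeine.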

Compound	lowest concentration causing severe inhibition of nauplii movement [µg/mL]
COc1ccc(/C=c2\[nH]c(=O)/c(=C/c3ccc(OC)cc3)[nH]c2=O)cc1	>100
COc1ccc(/C=c2\[nH]c(=O)/c(=C/c3cccs3)[nH]c2=O)cc1OC	>100
O=c1[nH]/c(=C\c2cccs2)c(=O)[nH]/c1=C\c1ccccn1	100
CC(C)/C=c1\[nH]c(=O)/c(=C/C(C)C)[nH]c1=O	>100
COc1cc(OC)c(/C=c2\[nH]c(=O)/c(=C/c3cccs3)[nH]c2=O)c(OC)c1	>100
COc1cc(/C=c2\[nH]c(=O)/c(=C/c3cc(OC)c(OC)c(OC)c3)[nH]c2=O)cc(OC)c1OC	>100
COc1ccc(/C=c2\[nH]c(=O)/c(=C/c3ccc([N+](=O)[O-])cc3)[nH]c2=O)cc1	>100
COc1cc(/C=c2\[nH]c(=O)/c(=C/c3ccccn3)[nH]c2=O)cc(OC)c1OC	100
O=c1[nH]/c(=C\c2ccccc2[N+](=O)[O-])c(=O)[nH]/c1=C\c1ccc([N+](=O)[O-])cc1	>100
C/C=c1\[nH]c(=O)/c(=C/CCCCC)[nH]c1=O	>100
C/C=c1\[nH]c(=O)c(=CC=Cc2ccccc2)[nH]c1=O	>100
O=c1[nH]/c(=C\c2cccs2)c(=O)[nH]/c1=C\c1cccs1	>100
COc1cc(OC)c(/C=c2\[nH]c(=O)/c(=C/c3c[nH]c4ccccc34)[nH]c2=O)c(OC)c1	>100
C/C=c1\[nH]c(=O)/c(=C/C=C/C)[nH]c1=O	>100
COc1ccc(/C=c2\[nH]c(=O)/c(=C/c3cc(OC)c(OC)c(OC)c3)[nH]c2=O)cc1OC	100
COc1cc(/C=c2\[nH]c(=O)/c(=C/c3cc(OC)c(OC)c(OC)c3)[nH]c2=O)cc(OC)c1	100
COc1cc(/C=c2\[nH]c(=O)/c(=C/c3c[nH]c4ccccc34)[nH]c2=O)cc(OC)c1	>100
O=c1[nH]/c(=C\c2ccc(Cl)cc2)c(=O)[nH]/c1=C\c1ccc(Cl)cc1	>100
C/C=C/C=c1\[nH]c(=O)/c(=C/C(C)C)[nH]c1=O	>100
COc1ccc(/C=c2\[nH]c(=O)/c(=C/c3ccc(Cl)cc3)[nH]c2=O)cc1	>100

Compound	lowest concentration causing severe inhibition of nauplii movement [µg/mL]
O=c1[nH]/c(=C\c2c[nH]c3ccccc23)c(=O)[nH]/c1=C\c1c[nH]c2ccccc12	>100
O=c1[nH]/c(=C\c2ccc([N+](=O)[O-])cc2)c(=O)[nH]/c1=C\c1ccc(Cl)cc1	>100
CC/C=c1\[nH]c(=O)c(=CC=Cc2ccccc2)[nH]c1=O	>100
COc1ccc(/C=c2\[nH]c(=O)/c(=C/c3ccc(OC)c(OC)c3)[nH]c2=O)cc1OC	>100
C/C=C/C=c1\[nH]c(=O)/c(=C/CC)[nH]c1=O	>100
O=c1[nH]/c(=C\c2ccc([N+](=O)[O-])cc2)c(=O)[nH]/c1=C\c1ccccc1	>100
COc1cc(OC)c(/C=c2\[nH]c(=O)/c(=C/c3cc(OC)c(OC)c(OC)c3)[nH]c2=O)c(OC)c1	>100
O=c1[nH]/c(=C\c2ccccc2[N+](=O)[O-])c(=O)[nH]/c1=C\c1ccccc1	>100
COc1cc(/C=c2\[nH]c(=O)/c(=C/c3ccc(OC)c(OC)c3)[nH]c2=O)cc(OC)c1	>100
C/C=C/C=c1\[nH]c(=O)/c(=C/CCCCC)[nH]c1=O	100
C/C=C/C=c1\[nH]c(=O)/c(=C/C=C/C)[nH]c1=O	>100
C/C=c1\[nH]c(=O)/c(=C/CC)[nH]c1=O	>100
COc1cc(/C=c2\[nH]c(=O)/c(=C/c3c(OC)cc(OC)cc3OC)[nH]c2=O)cc(OC)c1	100
CCCCC/C=c1\[nH]c(=O)/c(=C/C(C)C)[nH]c1=O	>100
CC/C=c1\[nH]c(=O)/c(=C/CC)[nH]c1=O	>100
O=c1[nH]/c(=C\c2c[nH]c3ccccc23)c(=O)[nH]/c1=C\c1cccs1	>100
COc1ccc(/C=c2\[nH]c(=O)/c(=C/c3ccccc3[N+](=O)[O-])[nH]c2=O)cc1	>100
CC/C=c1\[nH]c(=O)/c(=C/C(C)C)[nH]c1=O	>100
C/C=c1\[nH]c(=O)/c(=C/C)[nH]c1=O	100
O=c1[nH]/c(=C\c2ccccc2[N+](=O)[O-])c(=O)[nH]/c1=C\c1ccc(Cl)cc1	>100

Compound	lowest concentration causing severe inhibition of nauplii movement [µg/mL]
O=c1[nH]/c(=C\c2ccc(O)cc2)c(=O)[nH]/c1=C\c1ccccc1	>100
CC/C=c1\[nH]c(=O)/c(=C/CCCCC)[nH]c1=O	100
O=c1[nH]/c(=C\c2ccc([N+](=O)[O-])cc2)c(=O)[nH]/c1=C\c1ccc([N+](=O)[O-])cc1	>100
COc1cc(OC)c(/C=c2\[nH]c(=O)/c(=C/c3c(OC)cc(OC)cc3OC)[nH]c2=O)c(OC)c1	100
O=c1[nH]/c(=C\c2ccccc2)c(=O)[nH]/c1=C\c1ccccc1	>100
O=c1[nH]/c(=C\c2ccccn2)c(=O)[nH]/c1=C\c1ccccn1	100
O=c1[nH]/c(=C\c2ccccc2[N+](=O)[O-])c(=O)[nH]/c1=C\c1ccccc1[N+](=O)[O-]	>100
COc1cc(/C=c2\[nH]c(=O)/c(=C/c3cccs3)[nH]c2=O)cc(OC)c1OC	>100
O=c1[nH]/c(=C\c2c[nH]c3ccccc23)c(=O)[nH]/c1=C\c1ccccn1	>100
COc1cc(OC)c(/C=c2\[nH]c(=O)/c(=C/c3ccccn3)[nH]c2=O)c(OC)c1	>100
O=c1[nH]/c(=C\c2ccc(Cl)cc2)c(=O)[nH]/c1=C\c1ccccc1	>100
COc1cc(OC)c(/C=c2\[nH]c(=O)/c(=C/c3ccc(OC)c(OC)c3)[nH]c2=O)c(OC)c1	>100
CC(C)/C=c1\[nH]c(=O)c(=CC=Cc2ccccc2)[nH]c1=O	>100
CCCCC/C=c1\[nH]c(=O)/c(=C/CCCCC)[nH]c1=O	100
COc1cc(/C=c2\[nH]c(=O)/c(=C/c3cc(OC)cc(OC)c3)[nH]c2=O)cc(OC)c1	>100
COc1ccc(/C=c2\[nH]c(=O)/c(=C/c3c[nH]c4ccccc34)[nH]c2=O)cc1OC	>100
COc1cc(/C=c2\[nH]c(=O)/c(=C/c3c[nH]c4ccccc34)[nH]c2=O)cc(OC)c1OC	100
COc1ccc(/C=c2\[nH]c(=O)/c(=C/c3ccccc3)[nH]c2=O)cc1	>100
